According to ChEMBL document CHEMBL1123780, “2'-Fluorinated arabinonucleosides of 5-(2-haloalkyl)uracil: synthesis and antiviral activity” (1987):
≈ marks a conversion by molar mass, not a printed value.

What was measured:
[1] = test system: HEp-2; test: Proliferation of Hep-2 cells by propagation on day 4 by measuring optical density (absorbance) at 100 ug/mL; format: functional, Homo sapiens
How it was run: (§1)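 Cells were suspended in medium with compound and seeded at low density in 24-well dishes (Vero 5×10^4, HEp-2 1×10^5 cells/well), four wells per condition, and grown 4 days. Cells were stained with 0.01% neutral red in PBS for 2 h at 37 °C, washed, dried, and dissolved in ethanol/0.1 M NaH₂PO₄ (1:1). OD was read at 546 nm, taken as proportional to cell number.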

[2] = test system: HEp-2; test: Proliferation of Hep-2 cells by propagation on day 4 by measuring optical density (absorbance) at 30 ug/mL; format: functional, Homo sapiens; how it was run: as §1
[3] = test system: HEp-2; test: Proliferation of Hep-2 cells by propagation on day 4 by measuring optical density (absorbance) at 330 ug/mL; format: functional, Homo sapiens; how it was run: as §1
[4] = test system: HEp-2; test: Antiviral activity against HSV-1 (Brand) in human epithelial (Hep-2) cells; format: functional
How it was run: (§2)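 CPE inhibition: serial 3-fold compound dilutions in E-MEM, then virus and cell suspension (E-MEM plus 15% fetal calf serum) added together. Cell input set for a confluent monolayer in 1-2 days, virus input for 90-100% CPE in infected controls at 3 days. Plates then fixed and stained, and CPE estimated against infected untreated controls. Uninfected compound-treated cells included.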

[5] = test system: HEp-2; test: Antiviral activity against HSV-2 (K979) in human epithelial (Hep-2) cells; format: functional; how it was run: as §2
[6] = Antiviral activity against HSV-2 (G) in Primary Rabbit Kidney (PRK) cells; format: functional; conditions: Oryctolagus cuniculus
[7] = test system: Vero; test: Proliferation of Vero cells by propagation on day 4 by measuring optical density (absorbance) at 100 ug/mL; format: functional, Chlorocebus sabaeus; how it was run: as §1
[8] = test system: Vero; test: Proliferation of Vero cells by propagation on day 4 by measuring optical density (absorbance) at 30 ug/mL; format: functional, Chlorocebus sabaeus; how it was run: as §1
[9] = test system: Vero; test: Proliferation of Vero cells by propagation on day 4 by measuring optical density (absorbance) at 330 ug/mL; format: functional, Chlorocebus sabaeus; how it was run: as §1
[10] = test system: Vero; test: Antiviral activity against HSV-2 (K979) in Vero cells; format: functional; conditions: Chlorocebus sabaeus; how it was run: as §2
[11] = test system: Vero; test: Antiviral activity against HSV-1 (Brand) in Vero cells; format: functional; conditions: Chlorocebus sabaeus; how it was run: as §2
[12] = Antiviral activity against VZV (Ellen) in human lung fibroblast (HLF-1) cells; format: functional
[13] = Antiviral activity against HSV-1 (KOS) in Primary Rabbit Kidney (PRK) cells; format: functional; conditions: Oryctolagus cuniculus

Row | Structure (SMILES) | Control [1] | Control [2] | Control [3] | MIC [4] | MIC [5] | MIC [6] | Control [7] | Control [8] | Control [9] | MIC [10] | MIC [11] | MIC [12] | MIC [13]
1 | O=c1[nH]c(=O)n([C@H]2C[C@H](O)[C@@H](CO)O2)cc1/C=C/Br [BRIVUDINE] | 68% | 79% | 31% | 0.01 µg/mL (≈ 0.03 µM) | 3 µg/mL (≈ 9.01 µM) | 2.3 µg/mL (≈ 6.9 µM) | 71% | 74% | 55% | 30 µg/mL (≈ 90.1 µM) | 0.001 µg/mL (≈ 0.003 µM) | 0.001 µg/mL (≈ 0.003 µM) | 0.007 µg/mL (≈ 0.021 µM)
2 | O=c1[nH]c(=O)n([C@@H]2O[C@H](CO)[C@@H](O)[C@@H]2F)cc1CCF | 105% | 113% | 72% | 0.03 µg/mL (≈ 0.103 µM) | 0.1 µg/mL (≈ 0.342 µM) | 0.2 µg/mL (≈ 0.684 µM) | 87% | 98% | 90% | 0.3 µg/mL (≈ 1.03 µM) | 0.03 µg/mL (≈ 0.103 µM) | 0.03 µg/mL (≈ 0.103 µM) | 0.2 µg/mL (≈ 0.684 µM)
3 | Nc1nc(=O)n([C@@H]2O[C@H](CO)[C@@H](O)[C@H]2F)cc1I | 32% | 64% | 13% | 0.01 µg/mL (≈ 0.0269 µM) | 0.03 µg/mL (≈ 0.0808 µM) | 0.03 µg/mL (≈ 0.0808 µM) | 43% | 68% | 24% | 0.1 µg/mL (≈ 0.269 µM) | 0.01 µg/mL (≈ 0.0269 µM) | 0.01 µg/mL (≈ 0.0269 µM) | 0.02 µg/mL (≈ 0.0539 µM)
4 | NC1=NC(=O)C2N=CN(COCCO)C2=N1 (stereo not drawn) | 78% | 89% | 41% | 1 µg/mL (≈ 4.44 µM) | 3 µg/mL (≈ 13.3 µM) | 0.04 µg/mL (≈ 0.178 µM) | 73% | 77% | 56% | 1 µg/mL (≈ 4.44 µM) | 0.003 µg/mL (≈ 0.0133 µM) | – | 0.06 µg/mL (≈ 0.266 µM)
5 | Cc1cn([C@@H]2O[C@H](CO)[C@@H](O)[C@@H]2F)c(=O)[nH]c1=O [5-METHYL-2'-FLUOROARAURACIL] | 3% | 36% | 0% | 0.3 µg/mL (≈ 1.15 µM) | 0.1 µg/mL (≈ 0.384 µM) | 0.02 µg/mL (≈ 0.0769 µM) | 6% | 7% | 0% | 0.3 µg/mL (≈ 1.15 µM) | 0.03 µg/mL (≈ 0.115 µM) | 0.001 µg/mL (≈ 0.00384 µM) | 0.04 µg/mL (≈ 0.154 µM)
6 | O=c1[nH]c(=O)n([C@H]2C[C@H](O)[C@@H](CO)O2)cc1CCF | 86% | 97% | 60% | 0.03 µg/mL (≈ 0.109 µM) | 1 µg/mL (≈ 3.65 µM) | 1.5 µg/mL (≈ 5.47 µM) | 97% | 94% | 71% | 3 µg/mL (≈ 10.9 µM) | 0.1 µg/mL (≈ 0.365 µM) | 3 µg/mL (≈ 10.9 µM) | 0.58 µg/mL (≈ 2.11 µM)
7 | O=c1[nH]c(=O)n([C@@H]2O[C@H](CO)[C@@H](O)[C@@H]2F)cc1I [FIALURIDINE] | 13% | 49% | 0% | 0.01 µg/mL (≈ 0.0269 µM) | 0.1 µg/mL (≈ 0.269 µM) | 0.02 µg/mL (≈ 0.0538 µM) | 6% | 37% | 0% | 0.1 µg/mL (≈ 0.269 µM) | 0.01 µg/mL (≈ 0.0269 µM) | 0.003 µg/mL (≈ 0.00806 µM) | 0.02 µg/mL (≈ 0.0538 µM)
8 | O=c1[nH]c(=O)n([C@H]2C[C@H](O)[C@@H](CO)O2)cc1CCCl | 99% | 104% | 86% | 0.03 µg/mL (≈ 0.103 µM) | 3 µg/mL (≈ 10.3 µM) | 2.1 µg/mL (≈ 7.22 µM) | 91% | 84% | 82% | 30 µg/mL (≈ 103 µM) | 0.01 µg/mL (≈ 0.0344 µM) | 0.01 µg/mL (≈ 0.0344 µM) | 0.14 µg/mL (≈ 0.482 µM)
9 | O=c1[nH]c(=O)n([C@@H]2O[C@H](CO)[C@@H](O)[C@@H]2F)cc1CCCl | 107% | 116% | 68% | 0.1 µg/mL (≈ 0.324 µM) | 1 µg/mL (≈ 3.24 µM) | 2 µg/mL (≈ 6.48 µM) | 74% | 75% | 63% | 10 µg/mL (≈ 32.4 µM) | 0.3 µg/mL (≈ 0.972 µM) | 0.1 µg/mL (≈ 0.324 µM) | 0.3 µg/mL (≈ 0.972 µM)
10 | O=c1[nH]c(=O)n([C@H]2C[C@H](O)[C@@H](CO)O2)cc1I [IDOXURIDINE] | 20% | 61% | 0% | 0.3 µg/mL (≈ 0.847 µM) | 0.3 µg/mL (≈ 0.847 µM) | 0.91 µg/mL (≈ 2.57 µM) | 34% | 61% | 16% | 1 µg/mL (≈ 2.82 µM) | 0.1 µg/mL (≈ 0.282 µM) | 10 µg/mL (≈ 28.2 µM) | 0.2 µg/mL (≈ 0.565 µM)
11 | O=c1[nH]c(=O)n(C2O[C@H](CO)[C@@H](O)[C@@H]2O)cc1CCCl (stereo partly drawn) | – | – | – | 30 µg/mL (≈ 97.8 µM) | 100 µg/mL (≈ 326 µM) | – | – | – | – | 100 µg/mL (≈ 326 µM) | 30 µg/mL (≈ 97.8 µM) | – | –
